ChEMBL document CHEMBL2311305, “Antiproliferative potency of novel benzofuran-2-carboxamides on tumour cell lines: cell death mechanisms and determination of crystal structure” (Eur J Med Chem, 2013)
The source made the active and inactive calls. The calls are words filed in the database; no cut-off is given here.

What was measured:
HeLa = test: Cytotoxicity against human HeLa cells after 72 hrs by MTT assay; assay type: functional, cell-based
Summary of the method: (§1)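 Cells seeded at 3000-6000 per well on day 0, according to cell line doubling time. Compound added in five 10-fold dilutions, 72-h incubation, then MTT colorimetric read-out. Absorbances converted to percentage growth by NCI formulae. IC50 obtained by linear regression between the concentrations bracketing PG 50; ">100" assigned when no concentration reaches it. Quadruplicate points, three independent experiments.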

MIA PaCa-2 = test: Cytotoxicity against human MIAPaCa2 cells after 72 hrs by MTT assay; assay type: functional, cell-based; summary of the method: as §1
WI-38 = test: Cytotoxicity against human WI38 cells after 72 hrs by MTT assay; assay type: cell-based; summary of the method: as §1
SW-620 [1] = test: Cytotoxicity against human SW620 cells after 72 hrs by MTT assay; assay type: functional, cell-based; summary of the method: as §1
MCF7 = test: Cytotoxicity against human MCF7 cells after 72 hrs by MTT assay; assay type: functional, cell-based; summary of the method: as §1
SK-BR-3 = test: Cytotoxicity against human SKBR3 cells after 72 hrs by MTT assay; assay type: functional, cell-based; details: SK-BR-3, 72 h; summary of the method: as §1
SW-620 [2] = test: Induction of cell cycle arrest in human SW620 cells assessed as G2/M phase cells at 10 uM after 24 hrs by PI-staining based flow cytometric analysis (reference value: 9.3 +/- 2.6%); assay type: functional
SW-620 [3] = test: Induction of apoptosis in human SW620 cells assessed as caspase9 activation at 10 uM after 24 to 48 hrs by caspase protease assay; assay type: functional, cell-based
Summary of the method: (§2)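 Compound at 5 µM on SK-BR-3 and 10 µM on SW620. Cells harvested after 24 and 48 h, washed in PBS, lysed 10 min on ice, centrifuged. Lysate diluted to 3 mg/mL protein and mixed with DTT-containing reaction buffer and caspase-3, -8 or -9 substrate. Incubated 90 min at 37 °C in the dark. Absorbance read at 405 nm, duplicates, compared with untreated control.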

SW-620 [4] = test: Induction of apoptosis in human SW620 cells assessed as caspase3 activation at 10 uM after 24 to 48 hrs by caspase protease assay; assay type: functional, cell-based; summary of the method: as §2
SW-620 [5] = test: Induction of cell cycle arrest in human SW620 cells assessed as G2/M phase cells at 10 uM after 48 hrs by PI-staining based flow cytometric analysis (reference value: 8.5 +/- 1.6%); assay type: functional
SW-620 [6] = test: Induction of cell cycle arrest in human SW620 cells assessed as G2/M phase cells at 5 uM after 48 hrs by PI-staining based flow cytometric analysis (reference value: 8.5 +/- 1.6%); assay type: functional
SW-620 [7] = test: Induction of cell cycle arrest in human SW620 cells assessed as S phase cells at 10 uM after 48 hrs by PI-staining based flow cytometric analysis (reference value: 41.6 +/- 0.3%); assay type: functional
SW-620 [8] = test: Induction of cell cycle arrest in human SW620 cells assessed as S phase cells at 5 uM after 48 hrs by PI-staining based flow cytometric analysis (reference value: 41.6 +/- 0.3%); assay type: functional
SW-620 [9] = test: Induction of cell cycle arrest in human SW620 cells assessed as G1 phase cells at 10 uM after 48 hrs by PI-staining based flow cytometric analysis (reference value: 49.9 +/- 1.4%); assay type: functional
SW-620 [10] = test: Induction of cell cycle arrest in human SW620 cells assessed as G1 phase cells at 5 uM after 48 hrs by PI-staining based flow cytometric analysis (reference value: 49.9 +/- 1.4%); assay type: functional
SW-620 [11] = test: Induction of cell cycle arrest in human SW620 cells assessed as subG1 phase cells at 10 uM after 48 hrs by PI-staining based flow cytometric analysis (reference value: 5.8 +/- 0.3%); assay type: functional
SW-620 [12] = test: Induction of cell cycle arrest in human SW620 cells assessed as subG1 phase cells at 5 uM after 48 hrs by PI-staining based flow cytometric analysis (reference value: 5.8 +/- 0.3%); assay type: functional
SW-620 [13] = test: Induction of cell cycle arrest in human SW620 cells assessed as G2/M phase cells at 5 uM after 24 hrs by PI-staining based flow cytometric analysis (reference value: 9.3 +/- 2.6%); assay type: functional
SW-620 [14] = test: Induction of cell cycle arrest in human SW620 cells assessed as S phase cells at 10 uM after 24 hrs by PI-staining based flow cytometric analysis (reference value: 38.3 +/- 0.4%); assay type: functional
SW-620 [15] = test: Induction of cell cycle arrest in human SW620 cells assessed as S phase cells at 5 uM after 24 hrs by PI-staining based flow cytometric analysis (reference value: 38.3 +/- 0.4%); assay type: functional
SW-620 [16] = test: Induction of cell cycle arrest in human SW620 cells assessed as G1 phase cells at 10 uM after 24 hrs by PI-staining based flow cytometric analysis (reference value: 52.6 +/- 2.3%); assay type: functional
SW-620 [17] = test: Induction of cell cycle arrest in human SW620 cells assessed as G1 phase cells at 5 uM after 24 hrs by PI-staining based flow cytometric analysis (reference value: 52.6 +/- 2.3%); assay type: functional
SW-620 [18] = test: Induction of cell cycle arrest in human SW620 cells assessed as subG1 phase cells at 10 uM after 24 hrs by PI-staining based flow cytometric analysis (reference value: 18.1 +/- 3.8%); assay type: functional
SW-620 [19] = test: Induction of cell cycle arrest in human SW620 cells assessed as subG1 phase cells at 5 uM after 24 hrs by PI-staining based flow cytometric analysis (reference value: 18.1 +/- 3.8%); assay type: functional

SMILES | IC50 (HeLa; Homo sapiens, HeLa, 72 h) | IC50 (MIA PaCa-2; Homo sapiens, MIA PaCa-2, 72 h) | IC50 (WI-38; Homo sapiens, WI-38, 72 h) | IC50 (SW-620 [1]; Homo sapiens, SW-620, 72 h) | IC50 (MCF7; Homo sapiens, MCF7, 72 h) | IC50 (SK-BR-3) | also measured
O=C(Nc1ccc([N+](=O)[O-])cn1)c1cc2ccccc2o1 | 42.4 µM | 73.1 µM | 37.8 µM | 76.5 µM | 82.8 µM | > 100 µM | –
O=C(Nc1ccc([N+](=O)[O-])cc1)c1cc2ccccc2o1 | 11.4 µM | 26.6 µM | 47.6 µM | 27.9 µM | 4.9 µM | > 100 µM | –
CN(C)c1ccc(NC(=O)c2cc3ccccc3o2)cc1 [listing 1 of 2 here] | – | – | – | – | – | – | IC50 (HeLa; hela): 83.7 µM; IC50 (MIA PaCa-2; mia paca-2): > 100 µM; IC50 (WI-38; wi-38): > 100 µM; IC50 (SW-620 [1]; sw-620): 86 µM; IC50 (MCF7; mcf7): 35.6 µM
O=C(Nc1nc2ccc(C3=NCCN3)cc2s1)c1cc2ccccc2o1 | 59.8 µM | 97.1 µM | 59.2 µM | 56.4 µM | 50.9 µM | > 100 µM | –
CC(=O)Nc1ccc(NC(=O)c2cc3ccccc3o2)cn1 | 0.9 µM | 3.1 µM | 0.4 µM | 1.1 µM | 7.6 µM | 59.8 µM | Activity (SW-620 [2]): 25.3%; Activity (SW-620 [3]): Active; Activity (SW-620 [4]): Active; Activity (SW-620 [5]): 9.5%; Activity (SW-620 [6]): 11.2%; Activity (SW-620 [7]): 45.4%; Activity (SW-620 [8]): 44.9%; Activity (SW-620 [9]): 45.2%; Activity (SW-620 [10]): 43.9%; Activity (SW-620 [11]): 4.3%; Activity (SW-620 [12]): 4.7%; Activity (SW-620 [13]): 10.7%; Activity (SW-620 [14]): 31.4%; Activity (SW-620 [15]): 42.6%; Activity (SW-620 [16]): 43.5%; Activity (SW-620 [17]): 46.8%; Activity (SW-620 [18]): 18.2%; Activity (SW-620 [19]): 18.1%
N#Cc1ccc2nc(NC(=O)c3cc4ccccc4o3)[nH]c2c1 | > 100 µM | > 100 µM | 9.1 µM | 9.2 µM | > 100 µM | > 100 µM | –
N#Cc1ccc2nc(NC(=O)c3cc4ccccc4o3)sc2c1 | 89.6 µM | > 100 µM | 34.9 µM | > 100 µM | 21.5 µM | > 100 µM | –
CN(C)c1ccc(NC(=O)c2cc3ccccc3o2)cc1 [listing 2 of 2 here] | 49.1 µM | – | 81.2 µM | 54.2 µM | – | > 100 µM | IC50 (MIA PaCa-2; mia paca-2): 49.6 µM; IC50 (MCF7; mcf7): 8.5 µM
O=C(Nc1ccc(C2=NCCN2)cn1)c1cc2ccccc2o1 | 71.9 µM | > 100 µM | 68.7 µM | 67.1 µM | > 100 µM | > 100 µM | –
N#Cc1ccc(NC(=O)c2cc3ccccc3o2)nc1 | 23.9 µM | 44.7 µM | 52.4 µM | 69.2 µM | 5.3 µM | > 100 µM | –
O=C(Nc1nc2ccc([N+](=O)[O-])cc2s1)c1cc2ccccc2o1 | 17.5 µM | > 100 µM | 72.9 µM | > 100 µM | 63.9 µM | > 100 µM | –
O=C(Nc1nc2ccc([N+](=O)[O-])cc2[nH]1)c1cc2ccccc2o1 | 9.2 µM | 9.3 µM | 8.6 µM | 6.9 µM | 5.2 µM | > 100 µM | –
N#Cc1ccc(NC(=O)c2cc3ccccc3o2)cc1 | 7.6 µM | 27.1 µM | 7.9 µM | 7.4 µM | 7.6 µM | 34.2 µM | –
CC(=O)Nc1ccc(NC(=O)c2cc3ccccc3o2)cc1 | 77.3 µM | > 100 µM | 71.2 µM | > 100 µM | 45.1 µM | > 100 µM | –
